Columns and labels:
Mu-type opioid receptor [1] = biological target: T1, Mu-type opioid receptor (Homo sapiens, UniProt P35372); assay: Displacement of [3H]DPN from recombinant human mu opioid receptor expressed in CHOK1 cell membranes
In short: (§1)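 Competition binding with the radioligand [3H]-DPN on membranes from CHO-K1 cells stably transfected with human recombinant μ or δ opioid receptor or guinea pig κ opioid receptor. Affinity is reported as pKi.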

[2] = biological target: Delta-type opioid receptor (Homo sapiens, UniProt P41143); assay: Displacement of [3H]DPN from recombinant human delta opioid receptor expressed in CHOK1 cell membranes; in short: as §1
Liver [3] = assay: (§2) Half life in dog liver microsomes; type: ADME, Canis lupus familiaris, microsome; conditions: microsomes
[4] = biological target: Kappa-type opioid receptor (Cavia porcellus, UniProt P41144); assay: Displacement of [3H]DPN from guinea pig kappa opioid receptor expressed in CHOK1 cell membranes; in short: as §1
Mu-type opioid receptor [5] = biological target: T1, Mu-type opioid receptor; assay: Intrinsic activity at recombinant human mu opioid receptor expressed in CHOK1 cells by [35S]GTPgammaS binding assay relative to DAMGO; type: functional, cell-based
In short: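 Membranes from CHO-K1 cells stably transfected with human recombinant μ-opioid receptor; agonist activity measured as [35S]-GTPγS binding. Maximum compound-evoked response minus basal, expressed as percentage of the maximum response evoked by DAMGO.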

[6] = Half life in rat liver microsomes; type: ADME, microsome; conditions: liver microsomes
[7] = as §2; type: ADME, Canis lupus familiaris, microsome; conditions: liver microsomes
Liver [8] = assay: Half life in human liver microsomes; type: ADME, microsome; conditions: microsomes

Chain of Delta-type opioid receptor (P41143 whole entry): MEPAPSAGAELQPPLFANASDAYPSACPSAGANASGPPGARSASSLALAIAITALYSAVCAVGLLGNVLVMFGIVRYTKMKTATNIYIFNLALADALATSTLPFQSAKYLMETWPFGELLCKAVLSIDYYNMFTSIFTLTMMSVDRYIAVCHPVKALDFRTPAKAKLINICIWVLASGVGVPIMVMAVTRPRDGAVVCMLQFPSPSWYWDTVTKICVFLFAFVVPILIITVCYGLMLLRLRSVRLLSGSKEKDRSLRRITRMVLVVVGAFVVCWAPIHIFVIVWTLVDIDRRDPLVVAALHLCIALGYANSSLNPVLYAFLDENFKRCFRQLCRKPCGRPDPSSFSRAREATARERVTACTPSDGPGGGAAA
T1 sequence (P35372 whole entry): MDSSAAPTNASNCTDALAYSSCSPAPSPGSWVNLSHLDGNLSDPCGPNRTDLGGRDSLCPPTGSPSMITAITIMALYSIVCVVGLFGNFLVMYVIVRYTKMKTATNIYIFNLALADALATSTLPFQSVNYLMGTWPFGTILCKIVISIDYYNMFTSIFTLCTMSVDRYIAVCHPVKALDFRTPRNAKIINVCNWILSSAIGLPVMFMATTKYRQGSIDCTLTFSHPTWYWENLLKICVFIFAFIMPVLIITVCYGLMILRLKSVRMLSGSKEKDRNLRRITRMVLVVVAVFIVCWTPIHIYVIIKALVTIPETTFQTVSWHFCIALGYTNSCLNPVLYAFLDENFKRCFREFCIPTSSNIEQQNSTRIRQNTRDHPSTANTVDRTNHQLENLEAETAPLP
Chain of Kappa-type opioid receptor (P41144 whole entry): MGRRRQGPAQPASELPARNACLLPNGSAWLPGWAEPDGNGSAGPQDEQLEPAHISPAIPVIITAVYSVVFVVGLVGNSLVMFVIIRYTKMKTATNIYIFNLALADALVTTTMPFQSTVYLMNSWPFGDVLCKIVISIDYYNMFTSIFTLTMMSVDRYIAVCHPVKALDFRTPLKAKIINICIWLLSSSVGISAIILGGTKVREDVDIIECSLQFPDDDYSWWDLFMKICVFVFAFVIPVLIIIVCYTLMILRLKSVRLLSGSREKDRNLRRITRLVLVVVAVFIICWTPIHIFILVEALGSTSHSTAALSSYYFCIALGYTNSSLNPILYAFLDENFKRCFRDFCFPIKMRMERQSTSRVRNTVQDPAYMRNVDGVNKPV

Structure (SMILES): NC(=O)c1cccc(C2C[C@H]3CC[C@H](C2)N3CCCOc2ccccc2)c1 (some centres undefined) [listing 1 of 2 here]
- Ki (Mu-type opioid receptor [1]): 6.31 nM
- Ki [2]: 100 nM
- t1/2 (Liver [3]): 6 min
- Ki [4]: 31.6 nM

Structure (SMILES): CC(C)(C)c1ccc(CN2[C@@H]3CC[C@@H]2CC(c2cccc(C(N)=O)c2)C3)cc1 (relative stereo; 28b) [listing 1 of 2 here]
- Intrinsic activity (Mu-type opioid receptor [5]): 73%

Structure (SMILES): NC(=O)c1cccc(C2C[C@H]3CC[C@H](C2)N3CC(=O)C2CCCCC2)c1 (relative stereo; 30a)
- Intrinsic activity (Mu-type opioid receptor [5]): 41%

Structure (SMILES): Oc1cccc(C2C[C@H]3CC[C@H](C2)N3Cc2c(F)cccc2F)c1 (relative stereo; 18a) [listing 1 of 2 here]
- Ki (Mu-type opioid receptor [1]): 15.8 nM
- Ki [2]: 158 nM
- half-life [6]: 2 min
- half-life [7]: 20 min
- Ki [4]: 5.01 nM
- t1/2 (Liver [8]): 29 min

Structure (SMILES): Oc1cccc(C2C[C@H]3CC[C@H](C2)N3CCCc2ccccc2)c1 (relative stereo; 12b) [listing 1 of 2 here]
- Ki (Mu-type opioid receptor [1]): 5.01 nM
- Ki [2]: 63.1 nM
- Ki [4]: 7.94 nM
- t1/2 (Liver [8]): 27 min

Structure (SMILES): CCCCCCCN1[C@@H]2CC[C@@H]1CC(c1cccc(O)c1)C2 (relative stereo; 17a) [listing 1 of 2 here]
- Intrinsic activity (Mu-type opioid receptor [5]): 26%

Structure (SMILES): NC(=O)c1cccc(C2C[C@H]3CC[C@H](C2)N3CC(=O)C2CCCCC2)c1 (relative stereo; 30b)
- Intrinsic activity (Mu-type opioid receptor [5]): 93%

Structure (SMILES): CCCCCCCN1[C@@H]2CC[C@@H]1CC(c1cccc(O)c1)C2 (relative stereo; 17a) [listing 2 of 2 here]
- Ki (Mu-type opioid receptor [1]): 0.251 nM
- Ki [2]: 2.51 nM
- half-life [6]: 3 min
- t1/2 (Liver [3]): 2 min
- Ki [4]: 0.251 nM
- t1/2 (Liver [8]): 10 min

Structure (SMILES): Oc1cccc(C2C[C@H]3CC[C@H](C2)N3CC(O)Cc2ccccc2)c1 (relative stereo; 23a) [listing 1 of 2 here]
- Intrinsic activity (Mu-type opioid receptor [5]): 1%

Structure (SMILES): NC(=O)c1cccc(C2C[C@H]3CC[C@H](C2)N3CCCOc2ccccc2)c1 (relative stereo)
- Intrinsic activity (Mu-type opioid receptor [5]): 0%

Structure (SMILES): Oc1cccc(C2C[C@H]3CC[C@H](C2)N3CC(O)Cc2ccccc2)c1 (relative stereo; 23b) [listing 1 of 2 here]
- Intrinsic activity (Mu-type opioid receptor [5]): 36%

Structure (SMILES): NC(=O)c1cccc(C2C[C@H]3CC[C@H](C2)N3Cc2c(F)cccc2F)c1 (relative stereo; 26a)
- Intrinsic activity (Mu-type opioid receptor [5]): 26%

Structure (SMILES): Oc1cccc(C2C[C@H]3CC[C@H](C2)N3Cc2c(F)cccc2F)c1 (relative stereo; 18b) [listing 1 of 2 here]
- Ki (Mu-type opioid receptor [1]): 631 nM
- Ki [2]: 2510 nM
- t1/2 (Liver [3]): 13 min
- Ki [4]: 126 nM
- t1/2 (Liver [8]): 75 min

Structure (SMILES): O=C1c2ccccc2C(=O)N1CCCCN1[C@@H]2CC[C@@H]1CC(c1cccc(O)c1)C2 (relative stereo; 21a)
- Intrinsic activity (Mu-type opioid receptor [5]): 26%

Structure (SMILES): CC(C)(C)c1ccc(CN2[C@@H]3CC[C@@H]2CC(c2cccc(O)c2)C3)cc1 (relative stereo; 20b) [listing 1 of 2 here]
- Intrinsic activity (Mu-type opioid receptor [5]): 97%

Structure (SMILES): Oc1cccc(C2C[C@H]3CC[C@H](C2)N3CCCOc2ccccc2)c1 (relative stereo; 19b) [listing 1 of 2 here]
- Intrinsic activity (Mu-type opioid receptor [5]): 85%

Structure (SMILES): O=C(CN1[C@@H]2CC[C@@H]1CC(c1cccc(O)c1)C2)C1CCCCC1 (relative stereo; 22b) [listing 1 of 2 here]
- Ki (Mu-type opioid receptor [1]): 2 nM
- Ki [2]: 20 nM
- Ki [4]: 0.794 nM
- t1/2 (Liver [8]): 13 min

Structure (SMILES): CC(C)(C)c1ccc(CN2[C@@H]3CC[C@@H]2CC(c2cccc(O)c2)C3)cc1 (relative stereo; 20b) [listing 2 of 2 here]
- Ki (Mu-type opioid receptor [1]): 2 nM
- Ki [2]: 31.6 nM
- t1/2 (Liver [3]): 7 min
- Ki [4]: 3.16 nM
- t1/2 (Liver [8]): 67 min

Structure (SMILES): Oc1cccc(C2C[C@H]3CC[C@H](C2)N3Cc2c(F)cccc2F)c1 (relative stereo; 18b) [listing 2 of 2 here]
- Intrinsic activity (Mu-type opioid receptor [5]): 48%

Structure (SMILES): CCCCCCCN1[C@@H]2CC[C@@H]1CC(c1cccc(C(N)=O)c1)C2 (some centres undefined)
- Intrinsic activity (Mu-type opioid receptor [5]): 38%

Structure (SMILES): Oc1cccc(C2C[C@H]3CC[C@H](C2)N3CC(O)Cc2ccccc2)c1 (relative stereo; 23a) [listing 2 of 2 here]
- Ki (Mu-type opioid receptor [1]): 0.251 nM
- Ki [2]: 6.31 nM
- half-life [6]: 2 min
- half-life [7]: 2 min
- t1/2 (Liver [8]): 32 min

Structure (SMILES): CC(C)(C)c1ccc(CN2[C@@H]3CC[C@@H]2CC(c2cccc(C(N)=O)c2)C3)cc1 (relative stereo; 28a)
- Intrinsic activity (Mu-type opioid receptor [5]): 92%

Structure (SMILES): NC(=O)c1cccc(C2C[C@H]3CC[C@H](C2)N3CCCCN2C(=O)c3ccccc3C2=O)c1 (relative stereo; 29b) [listing 1 of 2 here]
- Intrinsic activity (Mu-type opioid receptor [5]): 75%

Structure (SMILES): O=C(CN1[C@@H]2CC[C@@H]1CC(c1cccc(O)c1)C2)C1CCCCC1 (relative stereo; 22a)
- Intrinsic activity (Mu-type opioid receptor [5]): 33%

Structure (SMILES): Oc1cccc(C2C[C@H]3CC[C@H](C2)N3CCCOc2ccccc2)c1 (relative stereo; 19b) [listing 2 of 2 here]
- Ki (Mu-type opioid receptor [1]): 3.16 nM
- Ki [2]: 63.1 nM
- t1/2 (Liver [3]): 2 min
- Ki [4]: 20 nM
- t1/2 (Liver [8]): 20 min

Structure (SMILES): CC(C)(C)c1ccc(CN2[C@@H]3CC[C@@H]2CC(c2cccc(O)c2)C3)cc1 (relative stereo; 20a)
- Intrinsic activity (Mu-type opioid receptor [5]): 100%

Structure (SMILES): CCCCCCCN1[C@@H]2CC[C@@H]1CC(c1cccc(C(N)=O)c1)C2 (relative stereo)
- Intrinsic activity (Mu-type opioid receptor [5]): 28%

Structure (SMILES): NC(=O)c1cccc(C2C[C@H]3CC[C@H](C2)N3CCCc2ccccc2)c1 (relative stereo; 24a)
- Intrinsic activity (Mu-type opioid receptor [5]): 24%

Structure (SMILES): NC(=O)c1cccc(C2C[C@H]3CC[C@H](C2)N3CCCCN2C(=O)c3ccccc3C2=O)c1 (relative stereo; 29b) [listing 2 of 2 here]
- Ki (Mu-type opioid receptor [1]): 31.6 nM
- Ki [2]: 200 nM
- t1/2 (Liver [3]): 11 min

Structure (SMILES): NC(=O)c1cccc(C2C[C@H]3CC[C@H](C2)N3Cc2c(F)cccc2F)c1 (relative stereo; 26b)
- Intrinsic activity (Mu-type opioid receptor [5]): 19%

Structure (SMILES): Oc1cccc(C2CC3CCC(C2)N3CCCc2ccccc2)c1 (mixture of isomers)
- Ki (Mu-type opioid receptor [1]): 0.158 nM
- Ki [2]: 1.26 nM
- Intrinsic activity (Mu-type opioid receptor [5]): 22%

Structure (SMILES): Oc1cccc(C2C[C@H]3CC[C@H](C2)N3Cc2c(F)cccc2F)c1 (relative stereo; 18a) [listing 2 of 2 here]
- Intrinsic activity (Mu-type opioid receptor [5]): 36%

Structure (SMILES): NC(=O)c1cccc(C2C[C@H]3CC[C@H](C2)N3CCCCN2C(=O)c3ccccc3C2=O)c1 (relative stereo; 29a)
- Intrinsic activity (Mu-type opioid receptor [5]): 0%

Structure (SMILES): O=C(CN1[C@@H]2CC[C@@H]1CC(c1cccc(O)c1)C2)C1CCCCC1 (relative stereo; 22b) [listing 2 of 2 here]
- Intrinsic activity (Mu-type opioid receptor [5]): 57%

Structure (SMILES): NC(=O)c1cccc(C2C[C@H]3CC[C@H](C2)N3CC(O)Cc2ccccc2)c1 (relative stereo)
- Intrinsic activity (Mu-type opioid receptor [5]): 3%

Structure (SMILES): NC(=O)c1cccc(C2C[C@H]3CC[C@H](C2)N3CCCOc2ccccc2)c1 (some centres undefined) [listing 2 of 2 here]
- Intrinsic activity (Mu-type opioid receptor [5]): 95%

Structure (SMILES): Oc1cccc(C2C[C@H]3CC[C@H](C2)N3CCCc2ccccc2)c1 (relative stereo; 12a)
- Intrinsic activity (Mu-type opioid receptor [5]): 22%

Structure (SMILES): NC(=O)c1cccc(C2C[C@H]3CC[C@H](C2)N3CC(O)Cc2ccccc2)c1 (stereo in doubt; 31b)
- Intrinsic activity (Mu-type opioid receptor [5]): 39%

Structure (SMILES): CCCCCCCN1[C@@H]2CC[C@@H]1CC(c1cccc(O)c1)C2 (relative stereo; 17b)
- Intrinsic activity (Mu-type opioid receptor [5]): 62%

Structure (SMILES): Oc1cccc(C2C[C@H]3CC[C@H](C2)N3CC(O)Cc2ccccc2)c1 (relative stereo; 23b) [listing 2 of 2 here]
- Ki (Mu-type opioid receptor [1]): 10 nM
- Ki [2]: 251 nM
- Ki [4]: 20 nM
- t1/2 (Liver [8]): > 90 min

Structure (SMILES): Oc1cccc(C2C[C@H]3CC[C@H](C2)N3CCCOc2ccccc2)c1 (relative stereo; 19a)
- Intrinsic activity (Mu-type opioid receptor [5]): 9%

Structure (SMILES): CC(C)(C)c1ccc(CN2[C@@H]3CC[C@@H]2CC(c2cccc(C(N)=O)c2)C3)cc1 (relative stereo; 28b) [listing 2 of 2 here]
- Ki (Mu-type opioid receptor [1]): 10 nM
- Ki [2]: 200 nM
- Ki [4]: 31.6 nM

Structure (SMILES): NC(=O)c1cccc(C2C[C@H]3CC[C@H](C2)N3CCCc2ccccc2)c1 (relative stereo; 24b)
- Intrinsic activity (Mu-type opioid receptor [5]): 48%

Structure (SMILES): O=C1c2ccccc2C(=O)N1CCCCN1[C@@H]2CC[C@@H]1CC(c1cccc(O)c1)C2 (relative stereo; 21b)
- Intrinsic activity (Mu-type opioid receptor [5]): 97%

Structure (SMILES): Oc1cccc(C2C[C@H]3CC[C@H](C2)N3CCCc2ccccc2)c1 (relative stereo; 12b) [listing 2 of 2 here]
- Intrinsic activity (Mu-type opioid receptor [5]): 64%

— ChEMBL document CHEMBL4020770, “Discovery of N-substituted-endo-3-(8-aza-bicyclo[3.2.1]oct-3-yl)-phenol and -phenyl carboxamide series of μ-opioid receptor antagonists” (Bioorg Med Chem Lett, 2017)
